From ChEMBL document CHEMBL1157306, “Capisterones A and B, which enhance fluconazole activity in Saccharomyces cerevisiae, from the marine green alga Penicillus capitatus” (J Nat Prod, 2006)
pIC50: −log10 of the molar value. Active and inactive are the calls of the source. No cut-off for these calls is given here.

Experiments:
Saccharomyces cerevisiae [1] = assay: Potentiation of fluconazole-induced antifungal activity against null pump Saccharomyces cerevisiae DSY 390 assessed as fractional inhibitory concentration at 12.8 uM; format: functional
In short: (§1)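 Fluconazole dose-response curves were run alone and with a fixed concentration of second agent (22.5, 6.0 or 12.8 μM). Strains were S. cerevisiae null pump DSY 390 and DSY 415 overexpressing C. albicans CDR1 or MDR1. Growth inhibition was the read-out, and the fractional inhibitory concentration was derived from it.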

Saccharomyces cerevisiae [2] = assay: Potentiation of fluconazole-induced antifungal activity against Saccharomyces cerevisiae DSY 415 overexpressing Candida albicans CDR1 assessed as fractional inhibitory concentration at 12.8 uM; format: functional; in short: as §1
Saccharomyces cerevisiae [3] = assay: Potentiation of fluconazole-induced antifungal activity against Saccharomyces cerevisiae DSY 415 overexpressing Candida albicans MDR1 assessed as fractional inhibitory concentration at 12.8 uM; format: functional; in short: as §1
Candida albicans = assay: Antifungal activity against Candida albicans; format: functional, organism-based
Nakaseomyces glabratus = assay: Antifungal activity against Candida glabrata; format: functional, organism-based
Pichia kudriavzevii = assay: Antifungal activity against Candida krusei; format: functional, organism-based
Cryptococcus neoformans = assay: Antifungal activity against Cryptococcus neoformans; format: functional, organism-based
Aspergillus fumigatus = assay: Antifungal activity against Aspergillus fumigatus; format: functional, organism-based
KB = assay: Cytotoxicity against human KB cells; format: functional, cell-based
In short: (§2)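 Human cancer cell lines (KB, SK-MEL, BT-549, SK-OV-3) tested alongside non-cancerous Vero cells, with test agent concentrations up to 35 μM.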

SK-MEL = assay: Cytotoxicity against human SK-MEL cells; format: functional, cell-based; in short: as §2
BT-549 = assay: Cytotoxicity against human BT549 cells; format: functional, cell-based; in short: as §2
SK-OV-3 = assay: Cytotoxicity against human SKOV3 cells; format: functional, cell-based; in short: as §2
Vero = assay: Cytotoxicity against african green monkey Vero cells up to 35 uM; format: cell-based; settings: chlorocebus sabaeus
Saccharomyces cerevisiae [4] = assay: Antifungal activity against Saccharomyces cerevisiae DSY 415 overexpressing Candida albicans MDR1 at 67.4 uM; format: functional, organism-based
Saccharomyces cerevisiae [5] = assay: Antifungal activity against null pump Saccharomyces cerevisiae DSY 390 at 67.4 uM; format: functional, organism-based
Saccharomyces cerevisiae [6] = assay: Antifungal activity against Saccharomyces cerevisiae DSY 415 overexpressing Candida albicans MDR1 at 12.8 uM; format: functional, organism-based
Saccharomyces cerevisiae [7] = assay: Antifungal activity against null pump Saccharomyces cerevisiae DSY 390 at 12.8 uM; format: functional, organism-based
Saccharomyces cerevisiae [8] = assay: Antifungal activity against Saccharomyces cerevisiae DSY 415 overexpressing Candida albicans CDR1; format: functional, organism-based
In short: (§3)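 Growth inhibition of S. cerevisiae strains with efflux pumps overexpressed (CDR1 or MDR1, DSY 415) or no pump (DSY 390) was measured across a dose range of test agent alone. IC50 was read from the dose-response curves.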

Saccharomyces cerevisiae [9] = assay: Antifungal activity against Saccharomyces cerevisiae DSY 415 overexpressing Candida albicans MDR1; format: functional, organism-based; in short: as §3
Saccharomyces cerevisiae [10] = assay: Antifungal activity against null pump Saccharomyces cerevisiae DSY 390; format: functional, organism-based; in short: as §3
Saccharomyces cerevisiae [11] = assay: Antifungal activity against Saccharomyces cerevisiae DSY 415 overexpressing Candida albicans CDR1 at 67.4 uM; format: functional, organism-based
Saccharomyces cerevisiae [12] = assay: Antifungal activity against Saccharomyces cerevisiae DSY 415 overexpressing Candida albicans CDR1 at 12.8 uM; format: functional, organism-based
Saccharomyces cerevisiae [13] = assay: Potentiation of fluconazole-induced antifungal activity against Saccharomyces cerevisiae DSY 415 overexpressing Candida albicans CDR1 assessed as fractional inhibitory concentration at 22.5 uM; format: functional; in short: as §1
Saccharomyces cerevisiae [14] = assay: Potentiation of fluconazole-induced antifungal activity against Saccharomyces cerevisiae DSY 415 overexpressing Candida albicans MDR1 assessed as fractional inhibitory concentration at 22.5 uM; format: functional; in short: as §1
Saccharomyces cerevisiae [15] = assay: Potentiation of fluconazole-induced antifungal activity against null pump Saccharomyces cerevisiae DSY 390 assessed as fractional inhibitory concentration at 22.5 uM; format: functional
In short: (§4)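 Pump-null S. cerevisiae DSY 390 was run in parallel with strains overexpressing C. albicans CDR1 or MDR1 efflux pumps. Growth-inhibition dose-response curves were recorded for fluconazole alone and for fluconazole with a fixed modulator concentration (22.5 or 6.0 μM). The interaction was expressed as a fractional inhibitory concentration (FIC) index.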

Saccharomyces cerevisiae [16] = assay: Potentiation of fluconazole-induced antifungal activity against Saccharomyces cerevisiae DSY 415 overexpressing Candida albicans CDR1 assessed as fractional inhibitory concentration at 6.03 uM; format: functional; in short: as §1
Saccharomyces cerevisiae [17] = assay: Potentiation of fluconazole-induced antifungal activity against Saccharomyces cerevisiae DSY 415 overexpressing Candida albicans MDR1 assessed as fractional inhibitory concentration at 6.03 uM; format: functional; in short: as §1
Saccharomyces cerevisiae [18] = assay: Potentiation of fluconazole-induced antifungal activity against null pump Saccharomyces cerevisiae DSY 390 assessed as fractional inhibitory concentration at 6.03 uM; format: functional; in short: as §4

SMILES: CC(C)[C@@H]1OC(=O)[C@@H](Cc2ccccc2)N(C)C(=O)[C@H](C(C)C)OC(=O)[C@@H](Cc2ccccc2)N(C)C(=O)[C@H](C(C)C)OC(=O)[C@@H](Cc2ccccc2)N(C)C1=O [BEAUVERICIN]
- FIC50 (Saccharomyces cerevisiae [1]): 2.67
- FIC50 (Saccharomyces cerevisiae [2]): 0.05
- FIC50 (Saccharomyces cerevisiae [3]): 2

SMILES: CC(=O)OC[C@@]1(COS(=O)(=O)O)C(=O)CC[C@]23C[C@]24CC[C@]2(C)[C@@H]([C@H](C)CC(=O)CC(C)C)CC[C@@]2(C)[C@@H]4CC[C@@H]13 [CAPISTERONE A]
- Activity (Candida albicans): inactive
- Activity (Nakaseomyces glabratus): inactive
- Activity (Pichia kudriavzevii): inactive
- Activity (Cryptococcus neoformans): inactive
- Activity (Aspergillus fumigatus): inactive
- Activity (KB): inactive
- Activity (SK-MEL): inactive
- Activity (BT-549): inactive
- Activity (SK-OV-3): inactive
- Activity (Vero): Not Active
- Activity (Saccharomyces cerevisiae [4]): inactive
- Activity (Saccharomyces cerevisiae [5]): inactive
- Activity (Saccharomyces cerevisiae [6]): inactive
- Activity (Saccharomyces cerevisiae [7]): inactive
- pIC50 (Saccharomyces cerevisiae [8]): < 4.17
- pIC50 (Saccharomyces cerevisiae [9]): < 4.17
- pIC50 (Saccharomyces cerevisiae [10]): < 4.17
- Activity (Saccharomyces cerevisiae [11]): inactive
- Activity (Saccharomyces cerevisiae [12]): inactive
- FIC50 (Saccharomyces cerevisiae [13]): 0.33
- FIC50 (Saccharomyces cerevisiae [14]): 0.08
- FIC50 (Saccharomyces cerevisiae [15]): 0.55

SMILES: CC(C)CC(=O)C[C@@H](C)[C@H]1CC[C@@]2(C)[C@@H]3CC[C@H]4[C@](CO)(COS(=O)(=O)O)C(=O)CC[C@@]45C[C@@]35CC[C@]12C [CAPISTERONE B]
- Activity (Candida albicans): inactive
- Activity (Nakaseomyces glabratus): inactive
- Activity (Pichia kudriavzevii): inactive
- Activity (Cryptococcus neoformans): inactive
- Activity (Aspergillus fumigatus): inactive
- Activity (KB): inactive
- Activity (SK-MEL): inactive
- Activity (BT-549): inactive
- Activity (SK-OV-3): inactive
- Activity (Vero): Not Active
- pIC50 (Saccharomyces cerevisiae [8]): 5.15
- pIC50 (Saccharomyces cerevisiae [9]): 5.15
- pIC50 (Saccharomyces cerevisiae [10]): 5.15
- FIC50 (Saccharomyces cerevisiae [16]): 0.33
- FIC50 (Saccharomyces cerevisiae [17]): 0.15
- FIC50 (Saccharomyces cerevisiae [18]): 0.5
